# TRPC6 activator = mouse TRPC6 channel activation. Q61143. B-score at 10 µM. HEK293-TRPC6 membrane potential dye fluorescence; hits give high values. AID 2550. 310,000 tested, 0.13% active;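 active = B-score of the integrated fluorescence ratio above library mean plus 3 SD, and starting fluorescence ratio within library mean plus 5 SD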;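 note: higher score means more depolarization so channel activation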
# Target sequence (Q61143 whole entry, looked up): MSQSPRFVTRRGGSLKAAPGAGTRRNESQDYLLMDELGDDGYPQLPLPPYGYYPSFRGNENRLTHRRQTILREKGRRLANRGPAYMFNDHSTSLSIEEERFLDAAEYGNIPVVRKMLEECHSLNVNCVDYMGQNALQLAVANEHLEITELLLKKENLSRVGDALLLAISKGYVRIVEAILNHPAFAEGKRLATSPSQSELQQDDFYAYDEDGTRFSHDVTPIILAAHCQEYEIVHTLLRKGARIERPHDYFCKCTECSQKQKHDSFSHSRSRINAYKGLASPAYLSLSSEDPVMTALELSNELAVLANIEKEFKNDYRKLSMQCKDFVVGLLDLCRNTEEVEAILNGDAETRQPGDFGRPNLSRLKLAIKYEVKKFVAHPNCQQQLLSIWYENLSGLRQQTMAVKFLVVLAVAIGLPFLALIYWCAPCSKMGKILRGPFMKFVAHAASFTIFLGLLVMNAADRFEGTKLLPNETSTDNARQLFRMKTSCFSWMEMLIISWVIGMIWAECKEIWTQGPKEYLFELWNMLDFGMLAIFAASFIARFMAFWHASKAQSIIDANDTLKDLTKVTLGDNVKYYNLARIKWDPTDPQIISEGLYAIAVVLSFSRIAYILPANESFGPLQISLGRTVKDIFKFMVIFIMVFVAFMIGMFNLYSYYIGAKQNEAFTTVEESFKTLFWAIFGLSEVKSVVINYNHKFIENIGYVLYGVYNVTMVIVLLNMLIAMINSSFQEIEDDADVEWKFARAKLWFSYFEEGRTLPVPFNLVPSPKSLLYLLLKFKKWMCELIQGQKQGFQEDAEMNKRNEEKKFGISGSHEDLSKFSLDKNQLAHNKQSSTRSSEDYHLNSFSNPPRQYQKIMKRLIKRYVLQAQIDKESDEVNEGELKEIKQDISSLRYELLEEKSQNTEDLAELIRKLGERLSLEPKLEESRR
# TRPC4 PAM = allosteric potentiators of mouse TRPC4 channel; Q9QUQ5; HEK293 TRPC4beta/mu-opioid, DAMGO EC20, Fluo-4 Ca2+ flux; hits give high values; B-score at 10 µM; 310,000 tested, 0.42% active;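 active = B-score of calcium response area above 5 SD of library B-scores, with initial fluorescence ratio within 5 SD of library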;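 note: B-score of integrated fluorescence ratio over time as area under calcium response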
# TRPC6 inh = blocks the mouse TRPC6 cation channel | Q61143 | HEK293-TRPC6, membrane potential dye, ACh-evoked depolarization; hits give low values | B-score at 10 µM | 310,000 tested, 1.1% active | AID 2553;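 active = B-score under library mean minus 3 SD, initial fluorescence not abnormally high, positive integrated signal ratio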;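 note: B-score derived from integrated fluorescence ratio over the kinetic read; more negative B-score means stronger inhibition of depolarization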
# TRPC4 agonist = opens the mouse TRPC4 cation channel; Q9QUQ5; HEK293 TRPC4beta/mu-opioid, Fluo4 calcium fluorescence; hits give high values; B-score at 10 µM; 310,000 tested, 0.49% active; AID 2237;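 active = B-score above 5 SD of library B-scores, and initial fluorescence ratio not above library mean plus 5 SD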;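 note: positive B-score marks a calcium rise read as TRPC4 activation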
#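 system = HEK293 cells stably co-expressing mouse TRPC4beta and mu-opioid receptor | schedule = Fluo4 dye loading 45 min at room temperature, 110 s recording | measure = B-scored integrated calcium fluorescence ratio | signal = Fluo4 calcium-sensitive dye fluorescence, kinetic, 1 Hz baseline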
# TRPC4 inh = blocks the mouse TRPC4 cation channel. Q9QUQ5. HEK293 TRPC4beta/mu-opioid, DAMGO-evoked Fluo4 calcium flux; hits give low values. B-score at 10 µM. 300,000 tested, 0.39% active. AID 2247;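 active = B-score over 3 SD under the library average, no early fluorescence shift, positive overall ratio signal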
#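 Assay system: TRPC4beta/mu-opioid receptor HEK293 cell line; compound dosing: single concentration per test compound; detection: Fluo4 Ca2+ flux fluorescence; evaluation: per-well B score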
# Numbers without * were called inactive; i = inactive. In the library only some 2.3% were active in any assay of this set; here they are far more common.
SMILES,TRPC6 activator,TRPC4 PAM,TRPC6 inh,TRPC4 agonist,TRPC4 inh
COc1ccc(C(=O)CC(CC(=O)c2ccc(OC)cc2)C(=O)O)cc1,i,i,i,i,i
CCOC(=O)c1cnc2ccccc2c1NCc1ccco1,i,i,i,i,-6*
CCN(CC)C(=O)CSc1nnc(-c2c[nH]c3ccccc23)o1,i,i,i,i,i
COc1ccc2c(C)cc(N3CCCCCC3)nc2c1,i,i,i,i,-10*
CCN(CC)CCCN=Cc1c(O)n(-c2cccc(C)c2)c(=O)c2ccccc12,i,i,i,i,i
Cc1ccccc1N(C(=O)c1snc(C(N)=O)c1N)C(C)C(=O)NC1CCCCC1 (stereo not drawn),i,i,i,i,-6*
CC[n+]1c(C=C2C=C(C)OC(C)=C2)sc2ccccc21,i,i,i,i,-8*
Cc1ccc(S(=O)(=O)N2CCN(C(=O)CCc3nc4ccccc4c(=O)[nH]3)CC2)c(C)c1,i,i,i,i,i
COCCNc1nc2nonc2nc1N1C[C@H]2CC[C@H]1C2,i,i,i,i,i
CC(C)(C)n1nnnc1C(c1ccc(Cl)cc1)N(Cc1cccnc1)Cc1ccco1 (stereo not drawn),i,42*,i,i,i
Cc1ccc(-c2nc(NCC3CCCO3)sc2C)cc1 (stereo not drawn),i,i,i,i,i
CCCNC(=O)c1c(O)c2cccc3c2n(c1=O)CCC3,i,i,i,i,i
CCCN(CCC)CCCNC(=O)c1cc2c(=O)n(C)c3ccccc3c2n1C,i,16*,i,59*,i
O=C(c1ccc2c(c1)OCCO2)N1CCN(c2ncc(C(F)(F)F)cc2Cl)CC1,i,i,i,49*,i
CCOC(=O)C(C(=O)Nc1ccccc1)C1CCCCC1 (stereo not drawn),i,i,i,i,i
CSc1ccc(CN(C)Cc2cc(=O)oc3c(C)c(C)ccc23)cc1,i,i,i,i,i
Cc1oncc1C(=O)Nc1cccc(C#N)c1,i,i,i,i,i
CC1CC(C)CN(CCCNC(=O)c2ccc3c(c2)N(Cc2ccccc2)C(=O)c2ccccc2S3=O)C1 (stereo not drawn),i,i,i,85*,i
CC(C)(C)c1ccccc1OCC(=O)NCCCn1ccnc1,i,i,i,55*,i
Cc1ccc(C(C[N+](=O)[O-])Sc2ccc(N)cc2)cc1 (stereo not drawn),i,i,i,i,i
CC(=O)NS(=O)(=O)c1ccc(NC(=O)CCC(=O)Oc2ccc(C)cc2)cc1,i,11*,i,i,i
Cc1cc(NC(=O)c2cnn3cccnc23)nn1CC(=O)Nc1cccnc1,i,150*,i,51*,i
Nc1nc2ccccc2n1CCOc1ccc(F)cc1,i,i,i,i,-6*
Cc1cccc(NC(=S)NCc2ccncc2)c1C,i,i,i,i,i
Cc1cccc(CN2CCCC(C(=O)Nc3ccccc3Oc3cccnc3)C2)c1 (stereo not drawn),i,i,i,i,-6*
SMILES,TRPC6 activator,TRPC4 PAM,TRPC6 inh,TRPC4 agonist,TRPC4 inh
OCCNCc1cc(Br)ccc1OCc1ccc(F)cc1,i,i,i,i,-6*
COc1ccccc1NC(=O)CCSc1nnc(-c2ccncc2)o1,i,i,i,i,i
O=[N+]([O-])c1ccc(SCCc2ccccn2)cc1,i,14*,i,i,i
CC12CCC(=O)N1C(C(=O)N1CCN(S(=O)(=O)c3ccc(Br)cc3Cl)CC1)CS2 (stereo not drawn),i,i,i,i,i
Cc1ccc(C2(CCNC(C)c3cccs3)CCOC(C(C)C)C2)cc1 (stereo not drawn),i,i,i,44*,i
CCCCn1c(NC(=O)C2CCCCC2)nc2ccccc21,i,13*,i,i,i
CCCCN(CC)CCCNC(=O)c1ccc(CS(=O)(=O)c2c(Cl)cccc2Cl)o1,i,i,i,62*,i
C=CCn1c(SCC(=O)N2CCCCC2)nnc1-c1ccncc1,i,i,i,75*,i
O=C1C=C(N2CCOCC2)c2ccccc2C1=O,i,i,i,i,i
CCCc1[nH]n(-c2ccc(F)cc2)c(=O)c1C=Nc1ccc(C)cc1,i,i,i,i,i
CC(C)c1c(O)nc(SCC(=O)N2CCCCC2)[nH]c1=O,i,10*,i,i,i
COc1ccc(NC(C)C(=O)N/N=C/c2ccccc2OCc2cccc(Br)c2)cc1 (stereo not drawn),i,i,i,i,i
CC(=O)c1cccc(OCC(O)CNCCc2ccc(Cl)cc2)c1 (stereo not drawn),i,10*,i,i,i
COc1cc(NC(=S)NCCc2ccccc2)c(OC)cc1NC(=O)CC(C)C,i,i,i,i,-6*
CN(C)c1ccc(/C=C/c2cccc[n+]2[O-])cc1,i,i,i,i,i
CN1CCN(c2ccccc2NC(=O)c2ccc(-c3ccc(Cl)c(Cl)c3)o2)CC1,i,i,i,i,i
CCOc1ccc(S(=O)(=O)N2CCC(C(=O)NCC3CCCO3)CC2)cc1C (stereo not drawn),i,i,i,i,i
C=CCNC(=S)NNC(=O)c1ccc(OCCC)cc1,i,i,i,i,i
Cc1ccccc1CC(=O)NC1CCCc2ccccc21 (stereo not drawn),i,i,i,i,i
CCOC(=O)C1(CCOC)CCN(Cc2ccccc2-c2ccco2)CC1,i,i,i,123*,i
Clc1cccc(OCCCn2ccnc2)c1,i,i,i,i,i
O=C(Nc1ccc(F)cc1)N1CCN2C(=O)c3ccccc3C12c1ccccc1 (stereo not drawn),i,i,i,i,-6*
COCCn1nnnc1C(c1cccs1)N1CCN(c2nc3ccccc3s2)CC1 (stereo not drawn),i,i,i,i,i
COC(=O)CN(C)C(=O)c1ccccc1OC1CCN(S(C)(=O)=O)CC1,i,i,i,i,i
CCN1CCN(C(=S)Nc2ccc3nc4n(c(=O)c3c2)CCCCC4)CC1,i,i,i,i,i
CCOC(=O)C1(CCOc2ccccc2)CCN(Cc2ccc(COC)o2)CC1,i,i,i,i,i
CCCCN1C2=NCCCN2c2cc(C)c(C)cc21,i,i,i,i,-7*

# High-throughput results deposited in PubChem BioAssay by Johns Hopkins Ion Channel Center.
